Source: ChEMBL document CHEMBL4145456, “Synthesis and biological evaluation of novel 2-arylvinyl-substituted naphtho[2,3-d]imidazolium halide derivatives as potent antitumor agents” (Eur J Med Chem, 2018)
Active and inactive are the calls of the source. No cut-off for these calls is given here.

Tests used:
[1] = tested on: PC-3; assay: Antiproliferative activity against human PC3 cells after 48 hrs by CellTiter 96 aqueous one solution assay; type: functional, cell-based; conditions: PC-3, 48 h
In short: (§1)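 Cells in 10% FBS medium with penicillin/streptomycin at 37°C, 5% CO2, seeded at 3000-10000 per well and precultured 1 day. DMSO stocks (10 mM) were diluted to a 10 µM top working solution, then serially diluted 3-fold in medium. Exposure was 48 h. Read-out was MTS tetrazolium-to-formazan absorbance at 492 nm. IC50 came from a three-parameter logistic fit, mean of three independent experiments.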

[2] = tested on: HeLa; assay: Antiproliferative activity against human HeLa cells after 48 hrs by CellTiter 96 aqueous one solution assay; type: functional, cell-based; in short: as §1
[3] = tested on: A-375; assay: Antiproliferative activity against human A375 cells after 48 hrs by CellTiter 96 aqueous one solution assay; type: functional, cell-based; conditions: A-375, 48 h; in short: as §1
[4] = tested on: Ehrlich; assay: Antitumor activity against mouse EAC cells implanted in ICR mouse assessed as tumor growth inhibition at 30 mg/kg, ip qd dosed for 10 consecutive days relative to control; conditions: read-out: TGI
[5] = tested on: PC-3; assay: Induction of apoptosis in human PC3 cells assessed as viable cells at 1 nM after 24 hrs by Annexin V/propidium iodide staining-based FACS analysis (reference value: 97.0%); type: functional; conditions: PC-3, 24 h, read-out: Activity
[6] = tested on: A-375; assay: Induction of apoptosis in human A375 cells assessed as viable cells at 10 nM after 24 hrs by Annexin V/propidium iodide staining-based FACS analysis (reference value: 92.2%); type: functional; conditions: A-375, 24 h, read-out: Activity
[7] = tested on: A-375; assay: Induction of apoptosis in human A375 cells assessed as viable cells at 1000 nM after 24 hrs by Annexin V/propidium iodide staining-based FACS analysis (reference value: 92.2%); type: functional; conditions: A-375, 24 h, read-out: Activity
[8] = tested on: PC-3; assay: Induction of apoptosis in human PC3 cells assessed as viable cells at 10 nM after 24 hrs by Annexin V/propidium iodide staining-based FACS analysis (reference value: 97.0%); type: functional; conditions: PC-3, 24 h, read-out: Activity
[9] = tested on: A-375; assay: Induction of apoptosis in human A375 cells assessed as decrease in Bcl-2 expression at 10 to 1000 nM after 48 hrs by Western blot analysis; type: functional, cell-based
In short: (§2)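 A375 cells at 1×10^5 per well were treated for 48 h and lysed in RIPA buffer. Equal protein was run on 12% SDS-PAGE and transferred to PVDF, which was blocked in 5% milk/PBS for 1 h at room temperature. Primary antibodies (survivin, caspase-3, Bcl-2, PARP, p-ERK, total ERK, GAPDH) were used at 1:1000. GAPDH served as loading control.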

[10] = tested on: A-375; assay: Induction of apoptosis in human A375 cells assessed as viable cells at 100 nM after 24 hrs by Annexin V/propidium iodide staining-based FACS analysis (reference value: 92.2%); type: functional; conditions: A-375, 24 h, read-out: Activity
[11] = tested on: A-375; assay: Induction of apoptosis in human A375 cells assessed as decrease in survivin expression at 10 to 1000 nM after 48 hrs by Western blot analysis; type: functional, cell-based; in short: as §2
[12] = tested on: PC-3; assay: Induction of apoptosis in human PC3 cells assessed as viable cells at 100 nM after 24 hrs by Annexin V/propidium iodide staining-based FACS analysis (reference value: 97.0%); type: functional; conditions: PC-3, 24 h, read-out: Activity
[13] = tested on: A-375; assay: Induction of apoptosis in human A375 cells after 24 hrs by Annexin V/propidium iodide staining-based FACS analysis; type: functional, cell-based
[14] = tested on: A-375; assay: Induction of apoptosis in human A375 cells assessed as increase in procaspase-3 cleavage at 10 to 1000 nM after 48 hrs by Western blot analysis; type: functional, cell-based; in short: as §2
[15] = species on record: Homo sapiens; assay: Induction of microtubule disruption in human A375 cells assessed as cell detachment at 70 nM after 24 hrs by FITC/DAPI staining-based fluorescence assay
In short: (§3)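 A375 cells grown in 96-well plates, 8×10^3 cells/well, exposed to DMSO vehicle or compound for 24 h at 37°C. Cells were washed, then fixed, blocked and permeabilized. They were stained overnight with monoclonal α-tubulin primary antibody, then 3 h with FITC-labelled secondary; nuclei counterstained with DAPI. Imaged on an automated imaging system at 200×. Paclitaxel served as positive control.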

[16] = species on record: Homo sapiens; assay: Induction of microtubule disruption in human A375 cells assessed as cell shrunk with improper microtubule bundling at 70 nM after 24 hrs by FITC/DAPI staining-based fluorescence assay; in short: as §3
[17] = species on record: Homo sapiens; assay: Induction of microtubule disruption in human A375 cells assessed as appearance of rounded cell at 70 nM after 24 hrs by FITC/DAPI staining-based fluorescence assay
In short: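 A375 cells at 8×10^3 per well were treated for 24 h at 37°C, then washed, fixed, blocked and permeabilized. They were stained with anti-α-tubulin overnight and a FITC secondary for 3 h, and nuclei were counterstained with DAPI. Automated imaging was at 200×, and rounded cells were scored from morphology.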

[18] = tested on: Mus musculus; assay: Toxicity in ICR mouse implanted with EAC cells assessed as decrease in thymus index at 0.06 to 0.6 mg/kg, ip qd dosed for 10 consecutive days; type: organism-based; conditions: in vivo
In short: (§4)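 Adult male ICR mice, 6 weeks, 20-25 g, n=7 per group. Given 5×10^6 EAC cells s.c. in the right thigh; cells came from intraperitoneal passage in donor mice. From day 1, dosed i.p. daily for 10 d (0.1 mL/10 g) in saline with 4% DMA and 2% Solutol HS15; vehicle controls included. Spleen and thymus weighed at sacrifice; organ index is organ weight/body weight.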

[19] = tested on: Mus musculus; assay: Toxicity in ICR mouse implanted with EAC cells assessed as decrease in spleen index at 0.06 to 0.6 mg/kg, ip qd dosed for 10 consecutive days; type: organism-based; conditions: in vivo; in short: as §4

| Structure (SMILES) | IC50 [1] | IC50 [2] | IC50 [3] | further results |
| --- | --- | --- | --- | --- |
| COCC[n+]1c2c(n(Cc3ccccc3)c1/C=C/c1ccc(O)c(OC)c1)C(=O)c1ccccc1C2=O | 22 nM | 1130 nM | 536 nM |  |
| COCC[n+]1c2c(n(Cc3cccc(OC)c3)c1/C=C/c1cc(OC)c(OC)c(OC)c1)C(=O)c1ccccc1C2=O | 291 nM | 7500 nM | 1000 nM |  |
| COCC[n+]1c2c(n(Cc3ccccc3)c1/C=C/c1cccc(O)c1)C(=O)c1ccccc1C2=O | 100 nM | 4860 nM | 791 nM |  |
| COCC[n+]1c2c(n(Cc3cccc(OC)c3)c1/C=C/c1c[nH]c3ccccc13)C(=O)c1ccccc1C2=O | 215 nM | 1370 nM | 353 nM |  |
| COCC[n+]1c2c(n(Cc3ccccc3)c1/C=C/C=C/c1ccccc1)C(=O)c1ccccc1C2=O | 212 nM | 1280 nM | 551 nM |  |
| O=P1(N(CCCl)CCCl)NCCCO1 (stereo not drawn) [CYCLOPHOSPHAMIDE ANHYDROUS] |  |  |  | inhibition in vivo at 30 mg/kg [4]: 48.9% |
| CC[n+]1c2c(n(C3CC3)c1/C=C/c1c[nH]c3ccccc13)C(=O)c1ccccc1C2=O | 52 nM | 2050 nM | 891 nM |  |
| CC[n+]1c2c(n(C3CC3)c1/C=C/c1cc(OC)c(OC)c(OC)c1)C(=O)c1ccccc1C2=O | 143 nM | > 30000 nM | 26000 nM |  |
| COCC[n+]1c2c(n(Cc3cccc(OC)c3)c1/C=C/c1cccc(O)c1)C(=O)c1ccccc1C2=O | 222 nM | 7330 nM | 1120 nM |  |
| CC(=O)O[C@H]1C(=O)[C@@]2(C)[C@H]([C@H](OC(=O)c3ccccc3)[C@]3(O)C[C@H](OC(=O)[C@H](O)[C@@H](NC(=O)c4ccccc4)c4ccccc4)C(C)=C1C3(C)C)[C@]1(OC(C)=O)CO[C@@H]1C[C@@H]2O |  |  |  | Activity [15]: Active; Activity [16]: Active; Activity [17]: Active |
| COCC[n+]1c2c(n(Cc3ccccc3)c1/C=C/c1c[nH]c3ccccc13)C(=O)c1ccccc1C2=O.[Br-] |  |  |  | Activity [18]: Non-Toxic; Activity [19]: Non-Toxic |
| COCC[n+]1c2c(n(Cc3ccccc3)c1C)C(=O)c1ccccc1C2=O | 73 nM | 10000 nM | 1140 nM |  |

The next lines start with results.

| IC50 [1] | IC50 [2] | IC50 [3] | Structure (SMILES) | further results |
| --- | --- | --- | --- | --- |
| 39 nM | 9930 nM | 1430 nM | CC[n+]1c2c(n(C(C)C)c1/C=C/c1ccc([N+](=O)[O-])cc1)C(=O)c1ccccc1C2=O |  |
| 140 nM | 13000 nM | 2940 nM | CC[n+]1c2c(n(C(C)C)c1/C=C/c1cccc(O)c1)C(=O)c1ccccc1C2=O |  |
| 38 nM | 18500 nM | 13900 nM | CC[n+]1c2c(n(C3CC3)c1/C=C/c1ccc(O)c(OC)c1)C(=O)c1ccccc1C2=O |  |
| 28 nM | 11300 nM | 5360 nM | CC[n+]1c2c(n(C3CC3)c1/C=C/c1cccc([N+](=O)[O-])c1)C(=O)c1ccccc1C2=O |  |
| 22 nM | 1120 nM | 1070 nM | CC[n+]1c2c(n(C(C)C)c1/C=C/c1ccc(C)cc1)C(=O)c1ccccc1C2=O | viability at 0.001 µM [5]: 98%; viability at 0.01 µM [6]: 88.3%; viability at 1 µM [7]: 65.7%; viability at 0.01 µM [8]: 96.5%; Activity [9]: Active; viability at 0.1 µM [10]: 82.2%; Activity [11]: Active; viability at 0.1 µM [12]: 75.6%; Activity [13]: Dose-dependent effect; Activity [14]: Active |
| 72 nM | > 30000 nM | 5580 nM | CC[n+]1c2c(n(C(C)C)c1/C=C/c1ccc(O)cc1)C(=O)c1ccccc1C2=O |  |
| 66 nM | 13500 nM | 8000 nM | CC[n+]1c2c(n(C3CC3)c1/C=C/c1ccc(OC)c(OC)c1)C(=O)c1ccccc1C2=O |  |
| 38 nM | 6540 nM | 1310 nM | CC[n+]1c2c(n(C3CC3)c1/C=C/c1ccccc1)C(=O)c1ccccc1C2=O |  |
| 71 nM | 6120 nM | 553 nM | CC[n+]1c2c(n(C(C)C)c1/C=C/c1c[nH]c3ccccc13)C(=O)c1ccccc1C2=O |  |
| 90 nM | > 30000 nM | 6580 nM | CC[n+]1c2c(n(C(C)C)c1/C=C/c1ccc(O)c(OC)c1)C(=O)c1ccccc1C2=O |  |
